Measurements from ChEMBL document CHEMBL1122008, “Lipophilic 5'-(alkyl phosphate) esters of 1-beta-D-arabinofuranosylcytosine and its N4-acyl and 2,2'-anhydro-3'-O-acyl derivatives as potential prodrugs” (1982).

Tests used:
Format in all cases: functional
Mus musculus [1] = experiment: Antitumor activity against L1210/ara-C leukemia in mice (Average 7-day weight change) at the dose of 1000 mg/kg
Method in brief: (§1)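 Male B6D2F1J mice (5–9 per group) were given 10^5 L1210/ara-C cells i.p. on day 0, with treatment from day 1 on qd×5 or q4d(2,6). Vehicles were sterile water, pH 7.4 0.05 M phosphate buffer, or a Tween 80/CMC/benzyl alcohol saline suspension. Weights were taken on days 1 and 7; change is expressed in g/mouse and as a percentage.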

Mus musculus [2] = experiment: Antitumor activity against L1210 leukemia in mice (Average 7-day weight change) at the dose of 250 mg/kg
Method in brief: (§2)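 Male B6D2F1J mice, groups of five to nine, inoculated ip with 10^5 L1210 cells on day 0. Drug treatment started day 1 on qd×5 or q4d(2,6) schedule. Vehicles: ara-C in sterile water; the n-butyl phosphate ester in 0.05 M pH 7.4 potassium phosphate buffer; others as suspensions in 0.4% Tween 80/0.5% low-density CMC/0.9% benzyl alcohol/0.9% saline. Mice weighed days 1 and 7; 7-day weight change given as g/mouse and %.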

Mus musculus [3] = experiment: Antitumor activity against L1210 leukemia in mice (Average weight per mouse on day 1.) at the dose of 200 mg/kg
Method in brief: (§3)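 Male B6D2F1J mice (5–9 per group) received 10^5 L1210 cells i.p. on day 0 and drug from day 1, given qd×5 or q4d(2,6). Vehicles were sterile water, 0.05 M potassium phosphate pH 7.4, or 0.4% Tween 80/0.5% CMC/0.9% benzyl alcohol/0.9% saline. Read-out is average body weight per mouse (g) on day 1.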

Mus musculus [4] = experiment: Antitumor activity against L1210 leukemia in mice (Average 7-day weight change) at the dose of 100 mg/kg; method in brief: as §2
Mus musculus [5] = experiment: Antitumor activity against L1210 leukemia in mice (Average weight per mouse on day 1.) at the dose of 50 mg/kg; method in brief: as §3
Mus musculus [6] = experiment: Antitumor activity against L1210 leukemia in mice (Average 7-day weight change) at the dose of 1000 mg/kg; method in brief: as §2
Mus musculus [7] = experiment: Antitumor activity against L1210 leukemia in mice (Percent increase in life span.) at the dose of 500 mg/kg
Method in brief: (§4)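 Male B6D2F1J mice, groups of 5–9, inoculated ip with 10^5 L1210 cells on day 0. Dosing starts day 1 on a qd×5 or q4d(2,6) schedule. Vehicles are sterile water, pH 7.4 0.05 M potassium phosphate buffer, or 0.4% Tween 80/0.5% CMC/0.9% benzyl alcohol/0.9% saline. %ILS = (T/C − 1)×100 from median survival. Weights taken days 1 and 7.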

Mus musculus [8] = experiment: Antitumor activity against L1210/ara-C leukemia in mice (Average 7-day weight change (%)) at the dose of 1000 mg/kg; method in brief: as §1
Mus musculus [9] = experiment: Antitumor activity against L1210 leukemia in mice (Average 7-day weight change) at the dose of 200 mg/kg; method in brief: as §2
Mus musculus [10] = experiment: Antitumor activity against L1210 leukemia in mice (Average 7-day weight change) at the dose of 500 mg/kg; method in brief: as §2
Mus musculus [11] = experiment: Antitumor activity against L1210 leukemia in mice (Percent increase in life span.) at the dose of 250 mg/kg; method in brief: as §4
Mus musculus [12] = experiment: Antitumor activity against L1210/ara-C leukemia in mice (Average 7-day weight change (%)) at the dose of 500 mg/kg; method in brief: as §1
Mus musculus [13] = experiment: Antitumor activity against L1210/ara-C leukemia in mice (Percent increase in life span.) at the dose of 200 mg/kg
Method in brief: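 Same protocol as the L1210 assay, but with 10^5 kinase-deficient L1210/ara-C cells inoculated ip into male B6D2F1J mice (groups of 5–9) on day 0. Treatment begins day 1, qd×5 or q4d(2,6). %ILS = (T/C − 1)×100 using median survival times of treated and control groups. Body weight recorded days 1 and 7.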

For Nc1ccn([C@@H]2O[C@H](CO)[C@@H](O)[C@@H]2O)c(=O)n1 [CYTARABINE], the Weight change (Mus musculus [1]) was 2.4 g mouse-1, the Weight change (Mus musculus [2]) was 1.4 g mouse-1 and the Average weight (Mus musculus [3]) was 22.6 g mouse-1. For the same compound, the Weight change (Mus musculus [4]) was -1 g mouse-1, the Average weight (Mus musculus [5]) was 24 g mouse-1 and the Weight change (Mus musculus [6]) was 0.8 g mouse-1. The ILS at 500 mg/kg (Mus musculus [7]) was 62%, the Weight change (Mus musculus [8]) was 11% and the Weight change (Mus musculus [9]) was -1.6 g mouse-1. For the same compound, the Weight change (Mus musculus [10]) was 0.4 g mouse-1, the ILS at 250 mg/kg (Mus musculus [11]) was 62% and the Weight change (Mus musculus [12]) was 19%. The ILS at 200 mg/kg (Mus musculus [13]) was -13%.
